Results: ChEMBL document CHEMBL2440102, “Furanylazaindoles: potent anticancer agents in vitro and in vivo” (J Med Chem, 2013)
Active and inactive are the calls of the source. The calls are words filed in the database; no cut-off is given here.

Assays:
HUVEC [1] = assay: Induction of vascular disrupting activity in HUVEC assessed as VEGF-induced tube formation at 1000 nM after 4 hrs by microscopic analysis; type: functional, cell-based; conditions: Homo sapiens
Procedure, shortened: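 HUVECs plated at 2×10^4 cells/well on Matrigel in 20% FBS M199 with 20 ng/mL VEGF; capillaries formed over 4 h before compound or DMSO vehicle added. Imaged at addition and 4 h later; capillary tube networks counted manually under microscope (100×). Expressed relative to vehicle; mean ± SD of three separate experiments.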

[2] = Cytotoxicity against human KB-7d cells overexpressing MRP assessed as growth inhibition after 72 hrs by methylene blue staining-based assay; type: functional, cell-based; conditions: KB7D
[3] = Cytotoxicity against human KB-S15 cells overexpressing P-gp170/MDR assessed as growth inhibition after 72 hrs by methylene blue staining-based assay; type: functional, cell-based; conditions: KB-S15, 72 h
[4] = Cytotoxicity against human KB-VIN10 cells overexpressing P-gp170/MDR assessed as growth inhibition after 72 hrs by methylene blue staining-based assay; type: functional, cell-based; conditions: KB-VIN10, 72 h
KB [5] = assay: Cytotoxicity against human KB cells assessed as growth inhibition after 72 hrs by methylene blue staining-based assay; type: functional, cell-based
[6] = Inhibition of bovine brain MAP-rich tubulin polymerization measured every 30 secs for 30 mins by turbidometric method; parameters: species or system Bos taurus
[7] = Cytotoxicity against human H460 cells assessed as growth inhibition after 72 hrs by methylene blue staining-based assay; type: functional, cell-based; conditions: NCI-H460, 72 h
Tubulin = assay: Displacement of [3H]-colchicine from biotin-labeled tubulin (unknown origin) after 2 hrs by scintillation proximity assay; type: protein-complex assay, Homo sapiens
MKN-45 = assay: Cytotoxicity against human MKN45 cells assessed as growth inhibition after 72 hrs by methylene blue staining-based assay; type: functional, cell-based; conditions: MKN-45, 72 h
HUVEC [8] = assay: Induction of vascular disrupting activity in HUVEC assessed as VEGF-induced tube formation at 100 to 1000 nM after 4 hrs by microscopic analysis; type: functional, cell-based; conditions: Homo sapiens
HT-29 = assay: Cytotoxicity against human HT-29 cells assessed as growth inhibition after 72 hrs by methylene blue staining-based assay; type: functional, cell-based; conditions: HT-29, 72 h
Tubulin (Homo sapiens) [9] = molecular target: T1, Tubulin (Homo sapiens) (UniProt P68371+Q9H4B7+P0DPH7+P68366+Q13509+Q71U36+P04350+Q3ZCM7+P07437+P68363+Q9BQE3+Q6PEY2+Q13885+Q9BVA1+Q9BUF5); assay: Displacement of [3H]-colchicine from biotin-labeled tubulin (unknown origin) at 1 uM after 2 hrs by scintillation proximity assay relative to control; type: protein-complex assay
Tubulin (Homo sapiens) [10] = molecular target: T1, Tubulin (Homo sapiens); assay: Displacement of [3H]-colchicine from biotin-labeled tubulin (unknown origin) at 5 uM after 2 hrs by scintillation proximity assay relative to control; type: protein-complex assay
KB [11] = assay: Induction of microtubule depolymerization in human KB cells at 1 uM after 6 hrs by immunofluorescence microscopic analysis; type: cell-based
Procedure, shortened: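 KB cells on coverslips exposed to compound for 6 h; fixed in MeOH/Me2CO (1:1) at -20 °C for 1 h, blocked with 5% skim milk in PBS for 1 h, then anti-α-tubulin monoclonal (1:500) for 2 h and FITC-conjugated secondary (1:200) for 1 h at room temperature. Microtubule network viewed by fluorescence microscopy.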

SMILES: O=c1[nH]cc(F)c(=O)[nH]1
- Activity (HUVEC [1]): inactive

SMILES: COc1cc([C@@H]2c3cc4c(cc3[C@@H](O[C@@H]3O[C@@H]5CO[C@@H](C)O[C@H]5[C@H](O)[C@H]3O)[C@H]3COC(=O)[C@H]23)OCO4)cc(OC)c1O [ETOPOSIDE]
- IC50 [2]: 54000 nM
- IC50 [3]: 3500 nM
- IC50 [4]: 23000 nM

SMILES: CC[C@]1(O)C[C@H]2CN(CCc3c([nH]c4ccccc34)[C@@](C(=O)OC)(c3cc4c(cc3OC)N(C=O)[C@H]3[C@@](O)(C(=O)OC)[C@H](OC(C)=O)[C@]5(CC)C=CCN6CC[C@]43[C@@H]65)C2)C1 [VINCRISTINE]
- IC50 [2]: 1.2 nM
- IC50 (KB [5]): 0.6 nM

SMILES: COc1ccc(/C=C\c2cc(OC)c(OC)c(OC)c2)cc1O [COMBRETASTATIN A4]
- IC50 [6]: 2100 nM

SMILES: COc1ccc(S(=O)(=O)Nc2cccnc2Nc2ccc(O)cc2)cc1 [ABT-751]
- IC50 [6]: 3300 nM
- IC50 [7]: 218 nM
- Ki (Tubulin): 1510 nM
- IC50 [2]: 205 nM
- IC50 (MKN-45): 166 nM
- Activity (HUVEC [8]): Active
- IC50 [3]: 206 nM
- IC50 [4]: 227 nM
- IC50 (HT-29): 339 nM
- IC50 (KB [5]): 251 nM

SMILES: COc1ccc(S(=O)(=O)n2ccc3ccnc(-c4ccc([N+](=O)[O-])cc4)c32)cc1
- inhibition (Tubulin (Homo sapiens) [9]): 21%
- inhibition (Tubulin (Homo sapiens) [10]): 46%

SMILES: COc1ccc(S(=O)(=O)n2ccc3ccnc(-c4cccs4)c32)cc1
- inhibition (Tubulin (Homo sapiens) [9]): 30%
- inhibition (Tubulin (Homo sapiens) [10]): 70%

SMILES: COc1ccc(S(=O)(=O)n2ccc3ccnc(-c4ccc(N(C)C)cc4)c32)cc1
- inhibition (Tubulin (Homo sapiens) [9]): 41%
- inhibition (Tubulin (Homo sapiens) [10]): 74%

SMILES: CC(=O)O[C@H]1C(=O)[C@@]2(C)[C@H]([C@H](OC(=O)c3ccccc3)[C@]3(O)C[C@H](OC(=O)[C@H](O)[C@@H](NC(=O)c4ccccc4)c4ccccc4)C(C)=C1C3(C)C)[C@]1(OC(C)=O)CO[C@@H]1C[C@@H]2O [PACLITAXEL]
- Activity (KB [11]): inactive
- IC50 [2]: 7.9 nM
- IC50 (KB [5]): 4.1 nM

SMILES: COc1ccc(S(=O)(=O)n2ccc3ccnc(-c4ccc(Cl)cc4)c32)cc1
- inhibition (Tubulin (Homo sapiens) [9]): 41%
- inhibition (Tubulin (Homo sapiens) [10]): 72%

SMILES: COc1ccc(S(=O)(=O)n2ccc3ccnc(-c4ccccc4)c32)cc1
- inhibition (Tubulin (Homo sapiens) [9]): 42%
- inhibition (Tubulin (Homo sapiens) [10]): 63%

SMILES: COc1ccc(S(=O)(=O)n2ccc3ccnc(-c4ccc(C(F)(F)F)cc4)c32)cc1
- inhibition (Tubulin (Homo sapiens) [9]): 35%
- inhibition (Tubulin (Homo sapiens) [10]): 65%

SMILES: COc1ccc(S(=O)(=O)n2ccc3ccnc(-c4ccco4)c32)cc1
- inhibition (Tubulin (Homo sapiens) [9]): 63%
- Ki (Tubulin): 380 nM
- inhibition (Tubulin (Homo sapiens) [10]): 81%

SMILES: COc1cc2c(c(OC)c1OC)-c1ccc(OC)c(=O)cc1[C@@H](NC(C)=O)CC2 [COLCHICINE]
- IC50 [7]: 19.8 nM
- Activity (KB [11]): Active
- IC50 [2]: 51.8 nM
- IC50 (MKN-45): 11.5 nM
- IC50 [3]: 35.4 nM
- IC50 [4]: 122 nM
- IC50 (HT-29): 15.2 nM

SMILES: COc1ccc(S(=O)(=O)n2ccc3ccnc(-c4ccncc4)c32)cc1
- inhibition (Tubulin (Homo sapiens) [9]): 35%
- inhibition (Tubulin (Homo sapiens) [10]): 59%
